Data taken from paper PMC7384665 (Bioorganic & medicinal chemistry, 2020).
Where two headings read alike, the source gives them in different places.

What was measured:
[1] = tested on: RPMI-8226 myeloma cells; assay: H-Ras immunoblot; type: cell-based; conditions: RPMI-8226 cells, 48 h
[2] = molecular target: Recombinant GGTase I (Rattus norvegicus, UniProt P53610+Q04631); assay: GGTase I enzyme assay; type: biochemical
Procedure, shortened: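 Recombinant GGTase I activity measured by a modified Temple et al. method, with dansyl-peptide substrates (dansyl-GCVLS and dansyl-GCVLL listed for the FTase/GGTase I assays); fluorescence change followed over time on a microplate reader. Test compound run in duplicate at multiple concentrations, three independent experiments; IC50 obtained from concentration-response curves.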

[3] = molecular target: Recombinant FTase (Rattus norvegicus, UniProt Q02293+Q04631); assay: FTase enzyme assay; type: biochemical; conditions: for FTase inhibitory activity: concentrations as high as 100 μM, data not shown
Sequence of Recombinant FTase (Q02293 whole entry, one chain of several): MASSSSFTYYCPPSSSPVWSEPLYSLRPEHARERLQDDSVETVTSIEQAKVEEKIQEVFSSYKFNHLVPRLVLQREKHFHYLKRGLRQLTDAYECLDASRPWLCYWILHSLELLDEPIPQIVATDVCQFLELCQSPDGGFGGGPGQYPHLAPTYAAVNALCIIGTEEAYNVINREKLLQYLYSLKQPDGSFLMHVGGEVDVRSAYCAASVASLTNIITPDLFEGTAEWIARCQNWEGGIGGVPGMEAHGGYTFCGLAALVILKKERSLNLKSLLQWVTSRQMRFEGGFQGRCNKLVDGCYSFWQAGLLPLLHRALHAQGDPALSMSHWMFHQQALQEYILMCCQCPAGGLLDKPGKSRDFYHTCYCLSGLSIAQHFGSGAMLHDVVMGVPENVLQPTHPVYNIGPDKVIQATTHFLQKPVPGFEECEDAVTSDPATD

[4] = tested on: RPMI-8226 myeloma cells; assay: Cellular assays: Rap1a immunoblot and intracellular lambda light chain ELISA; type: cell-based
[5] = concentrations as high as 100 μM, data not shown

Sequence of Recombinant GGTase I (P53610 whole entry, one chain of several): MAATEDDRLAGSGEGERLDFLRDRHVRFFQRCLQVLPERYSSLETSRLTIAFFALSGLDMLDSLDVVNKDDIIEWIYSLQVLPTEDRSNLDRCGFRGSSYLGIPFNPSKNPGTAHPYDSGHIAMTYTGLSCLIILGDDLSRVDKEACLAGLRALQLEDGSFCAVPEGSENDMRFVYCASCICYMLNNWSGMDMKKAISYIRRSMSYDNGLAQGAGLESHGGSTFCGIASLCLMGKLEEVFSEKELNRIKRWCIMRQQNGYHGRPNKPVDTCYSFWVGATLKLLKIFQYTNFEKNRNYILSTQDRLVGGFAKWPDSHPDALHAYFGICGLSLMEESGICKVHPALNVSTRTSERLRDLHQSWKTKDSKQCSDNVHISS

| SMILES | Effect on H-Ras farnesylation (prenylation) [1] | FTase inhibitory activity [3] | GGTase I inhibitory activity [2, 5] | also measured |
| --- | --- | --- | --- | --- |
| CC(C)=CCC/C(C)=C/C(=O)NCCC(P(=O)([O-])[O-])P(=O)([O-])[O-].[Na+].[Na+].[Na+].[Na+] [Compound 2b, Disodium (1-[bis(sodiooxy)phosphoryl]-3-[(2E)-3,7-dimethylocta-2,6-dienamido]propyl)phosphonate] | disrupted H-Ras farnesylation | – | – | GGTase I inhibitory activity [2]: no inhibitory activity |
| CC(C)=CCC/C(C)=C\C(=O)NCCC(P(=O)(O)O)P(=O)(O)O [Compound 2c] | – | – | – | inhibition at 100 µM ([3]; read-out: FTase inhibitory activity): < 30% |
| CC(C)=CCC[C@H](C)CC(=O)NCCC(P(=O)([O-])[O-])P(=O)([O-])[O-].[Na+].[Na+].[Na+].[Na+] [Compound 2d, Disodium (1-[bis(sodiooxy)phosphoryl]-3-[(3S)-3,7-dimethyloct-6-enamido]propyl)phosphonate] | None of these compounds (2g, 2h, 2i, 2e, 2d) disrupted H-Ras farnesylation | no inhibitory activity was observed | no inhibitory activity was observed | – |
| CC(C)=CCC[C@@H](C)CC(=O)NCCC(P(=O)([O-])[O-])P(=O)([O-])[O-].[Na+].[Na+].[Na+].[Na+] [Compound 2e, Disodium (1-[bis(sodiooxy)phosphoryl]-3-[(3R)-3,7-dimethyloct-6-enamido]propyl)phosphonate] | None of these compounds (2g, 2h, 2i, 2e, 2d) disrupted H-Ras farnesylation | no inhibitory activity was observed | no inhibitory activity was observed | Fold more potent than S-isomer 2d ([4]; cellular assays): 10 fold |
| CC(C)=CCC/C(C)=C\CC(=O)NCCC(P(=O)([O-])[O-])P(=O)([O-])[O-].[Na+].[Na+].[Na+].[Na+] [Compound 2g, Disodium (1-[bis(sodiooxy)phosphoryl]-3-[(3Z)-4,8-dimethylnona-3,7-dienamido]propyl)phosphonate] | None of these compounds (2g, 2h, 2i, 2e, 2d) disrupted H-Ras farnesylation | no inhibitory activity was observed | no inhibitory activity was observed | Fold increase in GGDPS inhibitor activity with respect to 2c ([4]; Figure 3B, Rap1a immunoblot): 10 fold |
| CC(C)=CCC/C(C)=C/CCC(=O)NCCC(P(=O)([O-])[O-])P(=O)([O-])[O-].[Na+].[Na+].[Na+].[Na+] [Compound 2h, Disodium (1-[bis(sodiooxy)phosphoryl]-3-[(4E)-5,9-dimethyldeca-4,8-dienamido]propyl)phosphonate] | None of these compounds (2g, 2h, 2i, 2e, 2d) disrupted H-Ras farnesylation | no inhibitory activity was observed | no inhibitory activity was observed | – |
| CC(C)=CCC/C(C)=C\CCC(=O)NCCC(P(=O)([O-])[O-])P(=O)([O-])[O-].[Na+].[Na+].[Na+].[Na+] [Compound 2i, Disodium (1-[bis(sodiooxy)phosphoryl]-3-[(4Z)-5,9-dimethyldeca-4,8-dienamido]propyl)phosphonate] | None of these compounds (2g, 2h, 2i, 2e, 2d) disrupted H-Ras farnesylation | no inhibitory activity was observed | no inhibitory activity was observed | Times less potent than triazole 1 ([4]; by LEC): approximately 17 times |
| CC(C)=CCCC(=O)NCCC(P(=O)([O-])[O-])P(=O)([O-])[O-].[Na+].[Na+].[Na+].[Na+] [Compound 2j, Disodium (1-[bis(sodiooxy)phosphoryl]-3-(5-methylhex-4-enamido)propyl)phosphonate] | lack of effect | – | – | – |
